Twelve compounds from ChEMBL document CHEMBL2029222, “Synthesis and biological evaluation of a class of 5-benzylidene-2-phenyl-thiazolinones as potent 5-lipoxygenase inhibitors” (Bioorg Med Chem, 2012) can be followed below.

A word on the IC50: it is the concentration that inhibits the measured activity by half.

Data set [1] deals with U-937. In words: Cytotoxicity against human U937 cells assessed as cell viability after 48 hrs by WST-1 assay. The settings on record: U-937, 48 h. Type of data set: cell-based. Put shortly: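 U937 cells (10^4 per well, RPMI with 10% FCS, 37 °C, 5% CO2) treated with increasing compound concentrations for 48 h in 10% FCS; mitochondrial metabolic activity read by WST-1 kit protocol. IC50 for viability loss; at least three experiments, mean ± SE.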
For orientation: Tetrazolium dyes change colour on reduction, which living cells bring about.

In data set [2] the test system is U-937. As to the kind of experiment: Cytotoxicity against human U937 cells assessed as LDH leakage at 30 uM after 48 hrs by microplate reader assay relative to control. The settings on record: u-937, 48 h. Type of data set: cell-based.
The target of data set [3] is T1, Polyunsaturated fatty acid 5-lipoxygenase (Homo sapiens, UniProt P09917).
T1 sequence (P09917 whole entry): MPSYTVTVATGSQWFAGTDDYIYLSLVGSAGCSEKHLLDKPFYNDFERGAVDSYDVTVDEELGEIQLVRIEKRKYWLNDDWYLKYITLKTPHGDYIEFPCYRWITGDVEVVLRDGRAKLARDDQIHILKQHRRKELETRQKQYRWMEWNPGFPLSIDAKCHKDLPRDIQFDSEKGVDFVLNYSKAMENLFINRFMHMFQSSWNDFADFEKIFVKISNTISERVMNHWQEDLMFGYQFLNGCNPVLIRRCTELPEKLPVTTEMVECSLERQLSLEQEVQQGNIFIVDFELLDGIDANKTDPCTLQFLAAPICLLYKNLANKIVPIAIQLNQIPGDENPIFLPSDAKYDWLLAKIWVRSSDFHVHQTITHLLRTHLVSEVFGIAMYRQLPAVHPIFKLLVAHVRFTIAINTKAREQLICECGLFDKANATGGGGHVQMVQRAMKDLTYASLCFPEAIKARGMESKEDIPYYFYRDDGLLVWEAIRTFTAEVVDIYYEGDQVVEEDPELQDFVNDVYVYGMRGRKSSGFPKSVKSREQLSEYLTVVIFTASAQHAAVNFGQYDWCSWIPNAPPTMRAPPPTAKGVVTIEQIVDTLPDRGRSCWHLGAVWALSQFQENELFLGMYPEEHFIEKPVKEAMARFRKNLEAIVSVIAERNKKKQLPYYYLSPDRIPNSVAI
As to the kind of experiment: Inhibition of 5-lipoxygenase in human polynuclear leukocytes assessed as inhibition of A23187-stimulated 5-LO product formation preincubated for 15 mins measured after 10 mins by HPLC analysis. It counts as cell-based.

Data set [4] deals with T2, Polyunsaturated fatty acid 5-lipoxygenase (Homo sapiens) (UniProt P09917).
T2 sequence (whole entry): T1 sequence (P09917 whole entry)
In words: Inhibition of 5-lipoxygenase in human polynuclear leukocytes assessed as residual activity at 10 uM preincubated for 15 mins measured after 10 mins by HPLC analysis relative to control. It counts as cell-based. A digest of the protocol: (§1)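 Freshly isolated human PMNL (5 × 10^6 per mL PBS pH 7.4, 1 mg/mL glucose, 1 mM CaCl2) preincubated with compounds 15 min at 37 °C, then stimulated with A23187 (2.5 µM) plus AA (20 µM) for 10 min. Methanol stop, PGB1 internal standard; LTB4, all-trans isomers and 5-H(P)ETE per 10^6 cells by HPLC. n≥3, mean ± SE.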

Data set [5] addresses T2, Polyunsaturated fatty acid 5-lipoxygenase (Homo sapiens). As to the kind of experiment: Inhibition of 5-lipoxygenase in cell free S100 freshly isolated human PMNL cells assessed as assessed as residual activity at 10 uM preincubated for 15 mins measured after 10 mins by HPLC analysis relative to control. Put shortly: (§2)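 Human donor PMNL in PBS with 1 mM EDTA plus protease inhibitors, sonicated, spun 100,000g 70 min at 4 °C. S100 equivalent to 7.5 × 10^6 cells in PBS pH 7.4, 1 mM EDTA, 1 mM ATP; compound or DMSO 15 min at 4 °C, then 20 µM AA plus 2 mM CaCl2, 10 min at 37 °C. Methanol stop; products by HPLC; n≥3, mean ± SE.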

Data set [6] has as its target T1, Polyunsaturated fatty acid 5-lipoxygenase. In words: Inhibition of 5-lipoxygenase in cell free S100 freshly isolated human PMNL cells assessed as inhibition of 5-LO product formation preincubated for 15 mins measured after 10 mins by HPLC analysis.
Data set [7] concerns the target T2, Polyunsaturated fatty acid 5-lipoxygenase (Homo sapiens). As to the kind of experiment: Inhibition of 5-lipoxygenase in human polynuclear leukocytes assessed as residual activity at 1 uM preincubated for 15 mins measured after 10 mins by HPLC analysis relative to control. Type of data set: cell-based. A digest of the protocol:
as §1

For data set [8] the target is unchanged. As to the kind of experiment: Inhibition of 5-lipoxygenase in cell free S100 freshly isolated human PMNL cells assessed as assessed as residual activity at 1 uM preincubated for 15 mins measured after 10 mins by HPLC analysis relative to control. Put shortly:
as §2

For the compound `COc1ccc(/C=C2\SC(c3ccc4ccccc4c3)=NC2=O)cc1`, in the data set on U-937 [1], the IC50 was > 30 µM. Further, in the data set with U-937 [2], the Activity was 4.1%.
On the same counts, the results for `COc1ccc(/C=C2\SC(c3ccc(C)cc3)=NC2=O)cc1` are > 30 µM and 2.7%.
Turning to `COc1ccc(/C=C2\SC(c3ccc(Cl)cc3)=NC2=O)c2ccccc12`, the IC50 in the data set on U-937 [1] is > 30 µM. The Activity with U-937 [2] is recorded as 12.2%.
Consider `O=C1N=C(c2ccc(Cl)cc2)S/C1=C\c1ccc(Oc2ccccc2)cc1`, for which, in the data set with U-937 [1], the IC50 was > 30 µM. Further, the Activity in the data set on U-937 [2] turned out to be 12%.
`COc1ccc(C2=NC(=O)/C(=C/c3cc4ccccc4[nH]3)S2)cc1`: the IC50 in data set [3] is 0.67 µM; in data set [6], 0.57 µM. Also, the Activity in data set [4] was found to be 20.5%; in data set [5] it was 21.4%.
As for `CC(=O)N(O)C/C=C/c1cccc(Oc2ccccc2)c1`, the Activity in data set [4] was < 10%; in data set [5] it was < 10%; in the data set on U-937 [2], 0.8%. In addition, the IC50 with U-937 [1] was > 30 µM.
For the compound `COc1ccc(/C(C)=C2\SC(c3ccc(C)cc3)=NC2=O)cc1`, the IC50 in the data set with U-937 [1] came to 12.1 µM. Further, the Activity in the data set with U-937 [2] is reported as 106%.
Regarding `CCCOc1ccc(/C=C2\SC(c3ccc(Cl)cc3)=NC2=O)cc1`, in the data set on U-937 [1], the IC50 was 21.1 µM. Besides, the Activity with U-937 [2] was 48.9%.
Consider `COc1ccc(/C=C2\SC(c3ccc(OC)cc3)=NC2=O)cc1`, for which the Activity in data set [5] turned out to be 38.8%; in data set [7], 21.4%.
For `COc1ccc(/C=C2\SC(c3ccc(N)cc3)=NC2=O)cc1`, the Activity came to 72.9% in data set [7] and 37.2% in data set [8].
`COc1ccc(/C=C2\SC(c3cccc(NC(=O)C45CC6CC(CC(C6)C4)C5)c3)=NC2=O)cc1`: in the data set on U-937 [1], the IC50 is > 30 µM. Besides, the Activity in the data set with U-937 [2] is 8.4%.
The corresponding values for `COc1ccc(C2=NC(=O)/C(=C/c3ccc(C)cc3)S2)cc1` are > 30 µM and 15.8%.
